Most compounds without a hit are left out; they make up all but 2.6% or so of the library.
Rce1 inhib – yeast Ras-converting enzyme inhibition; actives 0.27% (n = 290,000); AID 2563; calls only; yeast membranes, quenched prenylated peptide cleavage fluorescence; Q03530;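 active = fall in fluorescence gain of 50% or more versus controls, with final raw signal at or below 3038400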
TAAR1 antagonist – human TAAR1 antagonism. Q96RJ0. CHO RD-HGA16 TAAR1, Fluo-8 calcium fluorescence, antagonist. inhibition, % at 3 µM. actives 1.5% (n = 360,000);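 active = inhibition above a per-plate cutoff, the mean inhibition of test compounds on that plate plus 3 SD, cut at about 49% in these data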
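Assay system: CHO-derived RD-HGA16 cells stably expressing human TAAR1 plus Gα16. Timing: 140 s kinetic read after compound, 140 s after agonist. Technique: kinetic Fluo-8 calcium fluorescence measurement. Measure: % inhibition of agonist calcium response.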
VLA-4 inh – inhibition in a human VLA-4 binding assay | P13612 | inhibition, % (about 7 µM as worked out from the volumes in the protocol) | actives 0.2% (n = 330,000) | AID 2557 | VLA-4 expressing cells, ligand binding flow cytometry; in the data active = inhibition above about 50%
Target sequence (P13612 whole entry, looked up): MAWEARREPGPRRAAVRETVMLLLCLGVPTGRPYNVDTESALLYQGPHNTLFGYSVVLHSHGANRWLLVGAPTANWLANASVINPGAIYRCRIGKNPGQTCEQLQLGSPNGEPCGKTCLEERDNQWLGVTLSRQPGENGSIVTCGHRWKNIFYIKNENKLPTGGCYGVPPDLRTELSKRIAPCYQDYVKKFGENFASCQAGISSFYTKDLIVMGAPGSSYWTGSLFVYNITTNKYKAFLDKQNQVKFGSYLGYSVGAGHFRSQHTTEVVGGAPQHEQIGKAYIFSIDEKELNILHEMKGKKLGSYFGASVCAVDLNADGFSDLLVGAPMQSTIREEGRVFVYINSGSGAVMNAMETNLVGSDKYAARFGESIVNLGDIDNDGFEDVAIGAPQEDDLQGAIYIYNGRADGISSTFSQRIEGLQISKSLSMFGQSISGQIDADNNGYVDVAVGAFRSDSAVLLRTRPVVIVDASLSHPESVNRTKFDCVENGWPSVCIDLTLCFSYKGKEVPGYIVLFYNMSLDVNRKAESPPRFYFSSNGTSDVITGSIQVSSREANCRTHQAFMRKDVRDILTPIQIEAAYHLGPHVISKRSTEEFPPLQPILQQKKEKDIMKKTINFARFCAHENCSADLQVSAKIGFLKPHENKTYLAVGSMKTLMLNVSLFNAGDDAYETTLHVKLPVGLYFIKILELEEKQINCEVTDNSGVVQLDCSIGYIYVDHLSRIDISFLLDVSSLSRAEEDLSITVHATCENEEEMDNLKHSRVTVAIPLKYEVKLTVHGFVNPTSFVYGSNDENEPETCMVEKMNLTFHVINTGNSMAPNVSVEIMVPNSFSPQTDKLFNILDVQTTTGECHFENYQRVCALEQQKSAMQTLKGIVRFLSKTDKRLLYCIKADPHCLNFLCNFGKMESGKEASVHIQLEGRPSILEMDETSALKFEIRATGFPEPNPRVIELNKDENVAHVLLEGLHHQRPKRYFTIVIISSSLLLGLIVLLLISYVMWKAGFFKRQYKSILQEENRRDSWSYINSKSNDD
TAAR1 agonist – agonists of human TAAR1; actives 0.99% (n = 360,000); activation, % at 3 µM; Q96RJ0; CHO RD-HGA16 TAAR1, Fluo-8 calcium fluorescence; vehicle wells 0%, saturating PEA agonist 100%;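 active = activation above the mean activation of all test compounds in the run plus 3 SD, cut at about 38% in these data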
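Test system: RD-HGA16 (CHO) cells co-expressing Gα16 and hTAAR1 / Benchmarks: DMSO vehicle as 0%, PEA at EC100 as 100% / Repeats: no replicates (n 1) / Measure: % activation from peak over basal fluorescence ratio, DMSO-to-PEA scaled / Timing: 17-24 h plating, Fluo-8 75 min 37 °C, 30 min RT / Technique: kinetic Fluo-8 calcium fluorescence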
Platelet DG rel – platelet dense granule release activity. inhibition, %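 (compounds screened at 7.5 µM in platelet-rich plasma)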. human platelet-rich plasma, SFLLRN dense granule ATP release, luminescence. AID 1663. actives 0.22% (n = 300,000);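 active = mean replicate score, as percent of positive control, at or above 50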
Numbers stand for hits; 0 = inactive; - = not tested or not shown; + = active, no number.

SMILES | Rce1 inhib | TAAR1 antagonist | VLA-4 inh | TAAR1 agonist | Platelet DG rel
CCOc1ccc2nc(NC(=O)c3ccoc3C)sc2c1 | 0 | 0 | 0 | 0 | 69.1
COc1ccc(C2=NS(=O)(=O)N(C)C(C(=O)N3CCC(C)CC3)=C2)cc1 | 0 | 0 | 0 | 0 | 0
NC(=O)C1CCN(C(=O)CCCCCn2c(=O)[nH]c3ccsc3c2=O)CC1 | 0 | 0 | 0 | 0 | 0
Cn1nc(N)c2ncc(-c3ccc(Cl)cc3)nc21 | - | 0 | - | 0 | -
COC(=O)C[C@@H]1OC[C@H](CO)N1S(=O)(=O)c1ccc(C)cc1 | - | 0 | - | 0 | -
COc1cc(NC(=O)c2ccco2)c(C(=O)OCC(=O)c2c[nH]c3ccccc23)cc1OC | 0 | 62.5 | 0 | 0 | 0
O=C(CN1C2CCCC1CC(NC(=O)c1ccccc1)C2)NC1CC1 (centres undefined) | 0 | 0 | 0 | 0 | 0
COc1ccc(/C=N/N=C(\N)c2nonc2N)cc1OC | 0 | 0 | 0 | 0 | 0
c1ccc2c(CCNc3ncnc4nc[nH]c34)cccc2c1 | - | 67 | 0 | 0 | 0
CCC(NC(=O)c1cc(COc2ccc(C)nc2)on1)c1ccc(C)cc1 (centres undefined) | 0 | 0 | 0 | 49 | 0
Cc1cc(C)cc(OCC(=O)NNC(=O)c2ccccn2)c1 | - | 0 | 0 | 0 | -
CCCC(C(=O)NCCC(C)C)N(Cc1ccc(OC)cc1)C(=O)c1snc(C(N)=O)c1N (centres undefined) | 0 | 0 | 0 | 0 | 0
COc1cccc(-c2nn(-c3ccc(C)cc3)cc2C(=O)N2CCc3cc(OC)c(OC)cc3C2)c1 | 0 | 62.6 | 0 | 0 | 0
CC(=O)c1ccccc1OCCCCN1CCCCC1 | 0 | 0 | 0 | 0 | 0
O=C(/C=C/c1ccccc1)Nn1c(-c2cccs2)nc2ccccc2c1=O | 0 | 0 | 0 | 0 | 0
C=CCC[C@H](Cc1ccc(F)cc1)C(=O)OC[C@@H](Cc1c[nH]c2ccccc12)NC(=O)[C@@H](CC=C)CC(=O)N(CCO)Cc1ccccc1 | - | 51.0 | 0 | 0 | -
COc1ccc(C2NC(=O)c3n[nH]c(C)c32)c(OC)c1 (centres undefined) | 0 | 0 | 0 | 0 | 61.9
Cc1cc(C)n2cc(CSc3ncccc3C(=O)O)nc2n1 | + | 0 | 0 | 0 | 0
Cc1c(NC(=O)c2ccc(C(=O)Nc3c(C)n(C)n(-c4ccccc4)c3=O)cc2)c(=O)n(-c2ccccc2)n1C | 0 | 0 | 0 | 0 | 0
O=C(CNC(=O)c1ccc2c(c1)OCO2)N/N=C(Br)/C=C/c1ccccc1 | 0 | 0 | 0 | 41.1 | 0
C[C@H](CO)N1C[C@H](C)[C@@H](CN(C)S(=O)(=O)c2ccccc2C#N)OCc2cn(nn2)CCCC1=O | - | 0 | - | 0 | -
CC(C)CNC(=O)c1oc2ccccc2c1COc1ccccc1 | 0 | 0 | 0 | 38.5 | 0
CCn1c(=O)c(C(=O)CN(C)CC(=O)Nc2cccc(F)c2)c(N)n(Cc2ccccc2)c1=O | - | 0 | 0 | 0 | -
Cc1ccc(Nc2ccc([N+](=O)[O-])cn2)cc1Cl | 0 | 54 | 0 | 0 | 0
COc1ccc(OCC(=O)Nc2cc(S(=O)(=O)N3CCCC3)ccc2Cl)cc1 | - | 61 | - | 39 | -
SMILES | Rce1 inhib | TAAR1 antagonist | VLA-4 inh | TAAR1 agonist | Platelet DG rel
COc1ccc(NCC(=O)N/N=C/C=C\c2ccccc2)cc1 | 0 | 0 | 0 | 0 | 0
Cc1ccc(C)c(NC(=O)N2CCCCCC2)c1 | 0 | 0 | 0 | 0 | 0
CCOc1ccc2nc(NC(=O)COC)sc2c1 | 0 | 0 | 0 | 0 | 0
N#Cc1cc2c(=O)n3ccccc3nc2n(-c2ccccc2Cl)c1=O | 0 | 0 | 0 | 0 | 0
OC(CNC1Cc2ccccc2C1)COc1ccc(Cl)cc1 (centres undefined) | 0 | 0 | 0 | 0 | 0
Oc1ccc(Cl)cc1CNCc1ccc(F)c(F)c1 | - | 0 | 0 | 43 | -
C/C(=N/OC(=O)c1ccc(C)cc1)c1ccc(N2C(=O)C3CCCCC3C2=O)cc1 (centres undefined) | 0 | 66 | 0 | 0 | 0
O=c1c(O)c(-c2cccs2)oc2ccccc12 | 0 | 0 | 0 | 45 | 0
COc1ccc(-c2ccc(C(=O)Nc3cccc(F)c3)c3occc23)c(C)c1 | - | 0 | - | 0 | -
COc1ccccc1C(=O)Nc1ccnn1C1CCN(CC2CC=CCC2)CC1 (centres undefined) | 0 | 0 | 0 | 0 | 0
O=C1CCC(c2ccc(-n3ccnc3)cc2)=NN1 | 0 | 0 | 0 | 0 | 82
CC(=O)Oc1ccc(/C=N/NC(=O)c2ccc(N(C)S(=O)(=O)c3ccccc3)cc2)cc1 | 0 | 55 | 0 | 0 | 0
CCN(CC)S(=O)(=O)c1cccc(NC(=O)COC(=O)c2[nH]c(C)c(C(C)=O)c2C)c1 | - | 55 | - | 0 | -
O=C(COC(=O)CN1C(=O)c2ccccc2C1=O)Nc1cccc(F)c1 | - | 0 | 0 | 0 | -
CC1=Nc2ccccc2/C1=C/c1nc(-c2ccc(C)s2)oc1O | 0 | 54 | 0 | 38 | 0
CCOc1ccc2nc(SCCNS(=O)(=O)c3ccccc3)sc2c1 | 0 | 60.1 | 0 | 0 | 0
CCOC(=O)C1CCCN(C(=O)C2CCN(S(=O)(=O)c3c(C)noc3/C=C/c3ccccc3F)CC2)C1 (centres undefined) | 0 | 0 | 0 | 0 | 0
COc1ccc(N=CC2=C(O)c3ccccc3C2=O)cc1 | 0 | 0 | 0 | 0 | 59.5
CCc1ccc(C2C(C#N)=C(N)SC(N)=C2C#N)cc1 | 0 | 0 | 0 | 43 | 0
COc1ccccc1CCNC(=O)C(=O)NCC1OCCN1S(=O)(=O)c1ccc2c(c1)OCCO2 (centres undefined) | 0 | 0 | 0 | 39.2 | 0
N#Cc1cccc(S(=O)(=O)NCC(=O)NCc2ccc3c(c2)OCO3)c1 | - | 0 | 0 | 0 | -
Cc1ccc(C(=O)c2cc([N+](=O)[O-])ccc2N2CCOCC2)cc1 | 0 | 0 | - | 0 | 0
CC1(c2ccccc2Cl)NC(=O)N(CC(=O)N2CCc3ccccc32)C1=O (centres undefined) | - | 0 | 0 | 0 | -
CCCNC(=O)c1cc(C2CCCCN2S(=O)(=O)Cc2cccc(C(F)(F)F)c2)on1 (centres undefined) | - | 0 | - | 0 | -
CN(c1ccccc1)S(=O)(=O)c1cccc(NC(=O)CCNC(=O)c2ccc(Cl)cc2)c1 | - | 0 | 0 | 0 | -
COc1ccc(CCNC(=O)C(=O)NCC2CCCN2S(=O)(=O)c2ccccc2)cc1OC (centres undefined) | 0 | 49.1 | 0 | 0 | 0
C[C@@H](NC(=O)c1nc[nH]c1C(=O)OCc1ccccc1)c1ccccc1 | - | 0 | 0 | 0 | -
COc1ccc(OC)c2c1C(=O)c1ccccc1C2=O | 0 | 0 | 0 | 0 | 0
CN(c1cccc(NC(=O)c2ccc(N(C)S(=O)(=O)c3ccccc3)cc2)c1)S(C)(=O)=O | 0 | 63 | 0 | 0 | 0
